ChEMBL document CHEMBL1152544, “Inhibitory effect of beta-diketones and their metal complexes on TNF-alpha induced expression of ICAM-1 on human endothelial cells” (Bioorg Med Chem, 2009)
≈ marks a conversion by molar mass, not a printed value.

Assays:
[1] = system: HUVEC; assay: Antiinflammatory activity in HUVEC assessed as inhibition of TNF-alpha-induced cell surface ICAM1 expression at 271.4 uM/ml preincubated before TNFalpha challenge measured after 16 hrs by ELISA; assay type: functional; details: Homo sapiens
Method in brief: (§1)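 Primary umbilical-cord HUVEC in M-199 with 15% FCS were grown confluent on gelatinized plates. They were pretreated with compound in DMSO, then given TNF-α for 16 h. Cells were fixed in 1% glutaraldehyde (30 min, 4 °C) and blocked in 3% defatted milk (3 h, 37 °C). Detection used anti-ICAM-1 mAb overnight at 4 °C, then peroxidase secondary (3 h, 37 °C). Substrate was o-phenylenediamine in citrate pH 4.5, stopped with 2 N H2SO4, read at A490.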

[2] = system: HUVEC; assay: Antiinflammatory activity in HUVEC assessed as inhibition of TNF-alpha-induced cell surface ICAM1 expression preincubated before TNFalpha challenge measured after 16 hrs by ELISA; assay type: functional, cell-based; details: Homo sapiens; method in brief: as §1
[3] = system: HUVEC; assay: Cytotoxicity against HUVEC assessed as cell viability at 6.25 to 200 ug/mL after 24 hrs by MTT assay; assay type: cell-based; details: human
Method in brief: (§2)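 Primary HUVEC were exposed for 24 h to compound or vehicle (DMSO alone, 0.25%). Medium was replaced with MTT for the final 4 h. Formazan was then dissolved in DMSO and read at 570 nm. Viability was also checked by trypan blue exclusion.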

[4] = system: HUVEC; assay: Antiinflammatory activity in HUVEC assessed as inhibition of TNF-alpha-induced cell surface ICAM1 expression at 60 ug/ml preincubated before TNFalpha challenge measured after 16 hrs by ELISA; assay type: functional; details: Homo sapiens; method in brief: as §1
[5] = Cytotoxicity against HUVEC assessed as cell viability at 60 ug/mL after 24 hrs by MTT assay; assay type: cell-based; details: human, HUVEC cells; read-out: Activity; method in brief: as §2
[6] = system: HUVEC; assay: Cytotoxicity against HUVEC after 24 hrs by MTT assay; assay type: cell-based; details: human
Method in brief: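 Primary endothelial cells isolated from human umbilical cord, grown in M-199 with 15% fetal calf serum, L-glutamine, penicillin, streptomycin, amphotericin and endothelial-cell growth factor, and used after three passages. Cells exposed to vehicle (DMSO 0.25%) or a range of compound concentrations for 24 h. MTT added for the last 4 h, formazan dissolved in DMSO, absorbance read at 570 nm. Trypan blue exclusion also done.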

[7] = system: HUVEC; assay: Antiinflammatory activity in HUVEC assessed as inhibition of TNF-alpha-induced cell surface ICAM1 expression at 50 uM/ml preincubated before TNFalpha challenge measured after 16 hrs by ELISA; assay type: functional; details: Homo sapiens

SMILES	inhibition at 271.4 µM [1]	IC50 [2]	Activity [3]	inhibition at 60 µg/mL [4]	viability at 24 h, 60 ug/mL [5]	MTD [6]	inhibition at 50 µM [7]
CC1=NN(c2ccccc2)C(=O)C1C(=O)c1ccccc1 (stereo not drawn)	62%	36.3 µg/mL (≈ 130 µM)	Non-toxic	75%	95.8%	271.4 uM/ml	
CC(=O)C1C(=O)N(c2ccccc2)N=C1c1ccccc1 (stereo not drawn)				20%	97.9%		
Cc1[nH]n(-c2ccccc2)c(=O)c1C(=O)CC(C)(C)C				35%	97.1%		
CC1=NN(c2ccccc2)C(=O)C1C(=O)C(C)(C)C (stereo not drawn)				60%	96.1%		
CC1=NN(c2ccccc2)C(=O)C1C(=O)c1ccco1 (stereo not drawn)				55%	96.2%		
CC1=NN(c2ccccc2)C(=O)C1C(=O)CCC1CCCC1 (stereo not drawn)				35%	98.6%		
COc1cc(/C=C/C(=O)CC(=O)/C=C/c2ccc(O)c(OC)c2)ccc1O [CURCUMIN]						50 uM/ml	90%
